How the values were obtained:
[1] = molecular target: T1, Adrenergic receptor alpha-2 (Rattus norvegicus, UniProt P22086+P19328+P22909); assay: In vitro binding affinity against alpha-2 adrenergic receptor in rat
T1 sequence (P22086 whole entry): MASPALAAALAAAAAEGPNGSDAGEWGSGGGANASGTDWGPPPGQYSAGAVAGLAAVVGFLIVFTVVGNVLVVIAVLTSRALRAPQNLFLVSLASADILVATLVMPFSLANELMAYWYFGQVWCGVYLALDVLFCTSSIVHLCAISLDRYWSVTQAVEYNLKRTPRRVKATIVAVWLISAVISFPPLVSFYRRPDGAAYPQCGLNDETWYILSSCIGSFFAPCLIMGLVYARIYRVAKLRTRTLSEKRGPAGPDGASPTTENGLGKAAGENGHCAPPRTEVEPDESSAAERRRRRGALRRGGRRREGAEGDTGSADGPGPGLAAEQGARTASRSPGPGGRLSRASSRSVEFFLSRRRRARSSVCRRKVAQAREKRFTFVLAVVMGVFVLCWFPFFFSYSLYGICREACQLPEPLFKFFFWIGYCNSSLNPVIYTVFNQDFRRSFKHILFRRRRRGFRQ
T1 sequence (P19328 whole entry): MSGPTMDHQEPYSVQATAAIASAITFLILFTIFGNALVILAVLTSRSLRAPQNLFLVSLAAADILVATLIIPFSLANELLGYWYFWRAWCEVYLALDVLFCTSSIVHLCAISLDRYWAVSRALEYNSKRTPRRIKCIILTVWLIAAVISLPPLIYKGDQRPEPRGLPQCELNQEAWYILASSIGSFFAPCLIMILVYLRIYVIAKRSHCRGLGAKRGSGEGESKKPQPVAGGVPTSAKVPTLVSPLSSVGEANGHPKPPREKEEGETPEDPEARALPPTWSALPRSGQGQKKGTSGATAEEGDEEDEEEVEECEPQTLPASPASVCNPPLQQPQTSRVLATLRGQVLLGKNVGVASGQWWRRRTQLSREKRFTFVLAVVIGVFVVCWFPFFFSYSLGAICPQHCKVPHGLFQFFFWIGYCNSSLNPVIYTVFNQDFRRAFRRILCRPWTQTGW
T1 sequence (P22909 whole entry): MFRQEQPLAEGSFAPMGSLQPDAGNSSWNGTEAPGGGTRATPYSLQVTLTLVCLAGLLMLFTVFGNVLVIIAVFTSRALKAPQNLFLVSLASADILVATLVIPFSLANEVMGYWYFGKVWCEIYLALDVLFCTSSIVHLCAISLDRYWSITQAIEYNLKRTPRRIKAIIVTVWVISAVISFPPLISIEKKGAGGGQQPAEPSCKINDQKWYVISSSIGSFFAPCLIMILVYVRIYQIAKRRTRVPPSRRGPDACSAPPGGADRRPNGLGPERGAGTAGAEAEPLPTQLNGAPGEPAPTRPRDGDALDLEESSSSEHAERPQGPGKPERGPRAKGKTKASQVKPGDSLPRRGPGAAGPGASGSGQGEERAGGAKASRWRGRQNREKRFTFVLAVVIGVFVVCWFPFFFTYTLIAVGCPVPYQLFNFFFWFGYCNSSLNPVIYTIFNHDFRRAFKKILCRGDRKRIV
How it was run: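 Rat cortex synaptic membranes (male Wistar rats, 150-250 g; homogenized in HEPES-sucrose, spun at 1000g then 42000g, pellet washed in 3 mM K phosphate pH 7.5 with 30 min 25 °C preincubation). Displacement of [3H]p-aminoclonidine (0.1 nM), 20 min at 25 °C; filtration, scintillation counting. 8-10 concentrations in triplicate; Ki from single-site fit, nonspecific binding as fitted parameter.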

Mus musculus [2] = organism: Mus musculus; assay: Mouse Acetylcholine-induced Abdominal Irritant Test activity (MAIT); format: functional; details: Abdomen
How it was run: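 Male CD-1 mice, 18-24 g, fed ad libitum until testing. Compound or vehicle given orally by gavage; at set intervals afterwards, acetylcholine bromide 5.5 mg/kg i.p. Mice observed in bell jars for a single abdominal response; % antinociception per dose taken from responder counts. ED50 with 95% confidence limits by Litchfield-Wilcoxon probit analysis, including a chi-square test for linearity.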

Mus musculus [3] = organism: Mus musculus; assay: Mouse Acetylcholine-induced Abdominal Irritant Test activity(MAIT) of the compound.; details: Abdomen

Structure (SMILES) | Ki [1] [nM] | ED50 (Mus musculus [2]) [mg/kg] | ED50 (Mus musculus [3]) [mg/kg]
CCc1nc(Cc2ncc[nH]2)c(CC)s1 | > 1000 | > 30 | 
Cc1cccc(C(C)c2c[nH]cn2)c1C (single isomer, unassigned) [DEXMEDETOMIDINE] | 0.015 |  | 0.09
CCc1nc(Cc2c[nH]cn2)c(CC)o1 | 58 | 2.8 | 
CCc1sc(Cc2c[nH]cn2)nc1C | 18 | 2.8 | 
CC(C)c1nc(Cc2c[nH]cn2)c(C(C)C)s1 | 285 | 23.8 | 
CCCCc1nc(Cc2c[nH]cn2)c(CCCC)s1 | 35 | > 30 | 
Cc1nc(Cc2c[nH]cn2)sc1C | 11 | 1.7 | 
c1nc(Cc2nc3c(s2)CCCC3)c[nH]1 | 110 | > 30 | 
CCc1nc(Cc2[nH]cnc2C)c(CC)s1 [ENTRY 68 A] | 53 |  | 
CCc1cnc(Cc2c[nH]cn2)s1 | 381 | > 30 | 
CCc1nc(CC)c(C(C)c2c[nH]cn2)s1 (centres undefined) | 97 | > 30 | 
CCCc1nc(Cc2c[nH]cn2)c(CCC)s1 | 97 | 30 | 
Cc1nc(Cc2c[nH]cn2)c(C)o1 | > 1000 | > 30 | 
CCc1nc(CC)c(Cc2c[nH]cn2)s1 | 23 | > 30 | 
CCc1nc(C(C)c2c[nH]cn2)c(CC)s1 (centres undefined) | 407 | 16 | 
CCc1nc(Cc2c[nH]cn2)sc1CC | 86 | > 30 | 
CCc1nc(Cc2c[nH]cn2)c(C)s1 | 57 | > 30 | 
CCc1sc(C)nc1Cc1c[nH]cn1 | 10 | 2.3 | 

Structure (SMILES) | Ki [1] [nM] | ED50 (Mus musculus [2]) [mg/kg] | ED50 (Mus musculus [3]) [mg/kg]
c1nc(Cc2nc3c(s2)CCC3)c[nH]1 | 28 | > 30 | 
CCc1nc(Cc2c[nH]cn2)c(CC)s1 | 17 | 1.8 | 
CCc1nc(Cc2nc[nH]n2)c(CC)s1 | > 1000 | > 30 | 
CCc1sc(-c2ccccc2)nc1Cc1c[nH]cn1 | 13 | 15 | 
CCc1nc(Cc2c[nH]cn2)sc1C | 18 | > 30 | 
CCc1nc(Cc2c[nH]cn2)c(C(C)C)s1 | 235 | 25.3 | 
CCc1nc(C(Cc2ccccc2)c2c[nH]cn2)c(CC)s1 (centres undefined) | 37 | > 30 | 
Cc1nc(Cc2c[nH]cn2)c(C)s1 | 38 | > 30 | 
c1ccc2sc(Cc3c[nH]cn3)nc2c1 | 18 | > 30 | 
CCc1sc(C(F)(F)F)nc1Cc1c[nH]cn1 | 320 | 20.3 | 
CC(C)c1nc(Cc2c[nH]cn2)c(C(C)C)o1 | 714 | 6.9 | 
CCc1nc(Cc2cn[nH]n2)c(CC)s1 | > 1000 | > 30 | 
Cc1nc(C)c(Cc2c[nH]cn2)s1 | 8 | 1 | 
CCc1sc(C(C)C)nc1Cc1c[nH]cn1 | 28 | 7.5 | 
Cc1nc(C)c(C(c2ccccc2)c2c[nH]cn2)s1 (centres undefined) | 269 | > 30 | 
CCc1csc(Cc2c[nH]cn2)n1 | 36 | > 30 | 
Cc1nc(C)c(C(C)c2c[nH]cn2)s1 (centres undefined) | 60 | > 30 | 
